Converted amounts (≈) assume the structure as drawn.
How the values were obtained:
[1] = Cytotoxicity against human HEL cells assessed as alteration in cell morphology; assay type: cell-based
Method in brief: (§1)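 Uninfected cell cultures tested in parallel with the CPE-reduction antiviral assay; cells grown to confluency, then serial compound dilutions added and incubated at 37 °C (3 days in the parallel antiviral set-up). Read-out is microscopic examination of morphology; value is the minimum cytotoxic concentration, the lowest causing a microscopically detectable alteration of normal cell morphology.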

[2] = tested on: Human alphaherpesvirus 1; assay: Antiviral activity against HSV1 KOS infected in human HEL cells assessed as reduction in virus-induced cytopathogenicity after 3 days; assay type: functional, organism-based; settings: Human alphaherpesvirus 1, KOS, 72 h
[3] = tested on: Human alphaherpesvirus 2; assay: Antiviral activity against HSV2 G infected in human HEL cells assessed as reduction in virus-induced cytopathogenicity after 3 days; assay type: functional, organism-based; settings: Human alphaherpesvirus 2, strain G, 72 h
[4] = tested on: Vesicular stomatitis virus; assay: Antiviral activity against VSV infected in human HEL cells assessed as reduction in virus-induced cytopathogenicity after 3 days; assay type: functional, organism-based; settings: 72 h
[5] = tested on: Human alphaherpesvirus 1; assay: Antiviral activity against thymidine kinase-deficient acyclovir-resistant HSV1 KOS infected in human HEL cells assessed as reduction in virus-induced cytopathogenicity after 3 days; assay type: functional, organism-based; settings: Human alphaherpesvirus 1, KOS, 72 h
[6] = tested on: Staphylococcus aureus; assay: Antimicrobial activity against Staphylococcus aureus after 24 hrs by tube dilution method; assay type: functional
Method in brief: (§2)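 Tube dilution in DMSO (stock 100 mg/ml) with serial dilutions; incubation 37 °C for 48 h for C. albicans (other organisms' times truncated in text). MIC read as lowest concentration inhibiting visible growth. Norfloxacin (bacteria) and fluconazole (fungi) as reference drugs.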

[7] = tested on: Bacillus subtilis; assay: Antimicrobial activity against Bacillus subtilis after 24 hrs by tube dilution method; assay type: functional; method in brief: as §2
[8] = tested on: Escherichia coli; assay: Antimicrobial activity against Escherichia coli after 24 hrs by tube dilution method; assay type: functional; method in brief: as §2
[9] = tested on: Aspergillus niger; assay: Antimicrobial activity against Aspergillus niger after 7 days by tube dilution method; assay type: functional; settings: 168 h; method in brief: as §2
[10] = tested on: Candida albicans; assay: Antimicrobial activity against Candida albicans after 48 hrs by tube dilution method; assay type: functional; method in brief: as §2
[11] = Cytotoxicity against human HeLa cells assessed as alteration in cell morphology; assay type: cell-based; method in brief: as §1
[12] = tested on: Vesicular stomatitis virus; assay: Antiviral activity against VSV infected in human HeLa cells assessed as reduction in virus-induced cytopathogenicity after 3 days; assay type: functional, organism-based; settings: 72 h
[13] = tested on: Coxsackievirus B4; assay: Antiviral activity against Coxsackievirus B4 infected in human HeLa cells assessed as reduction in virus-induced cytopathogenicity after 3 days; assay type: functional, organism-based; settings: Enterovirus B, 72 h
[14] = tested on: Respiratory syncytial virus; assay: Antiviral activity against RSV infected in human HeLa cells assessed as reduction in virus-induced cytopathogenicity after 3 days; assay type: functional, organism-based; settings: 72 h
[15] = Cytotoxicity against african green monkey Vero cells assessed as alteration in cell morphology; assay type: cell-based; settings: chlorocebus sabaeus; method in brief: as §1
[16] = tested on: Human respirovirus 3; assay: Antiviral activity against Parainfluenza-3 virus infected in african green monkey Vero cells assessed as reduction in virus-induced cytopathogenicity after 3 days; assay type: functional, organism-based; settings: Human respirovirus 3, Vero, 72 h
[17] = tested on: Mammalian orthoreovirus 1; assay: Antiviral activity against Reovirus 1 infected in african green monkey Vero cells assessed as reduction in virus-induced cytopathogenicity after 3 days; assay type: functional, organism-based; settings: Mammalian orthoreovirus 1, Vero, 72 h
[18] = tested on: Sindbis virus; assay: Antiviral activity against Sindbis virus infected in african green monkey Vero cells assessed as reduction in virus-induced cytopathogenicity after 3 days; assay type: functional, organism-based; settings: 72 h
[19] = tested on: Coxsackievirus B4; assay: Antiviral activity against Coxsackievirus B4 infected in african green monkey Vero cells assessed as reduction in virus-induced cytopathogenicity after 3 days; assay type: functional, organism-based; settings: Enterovirus B, 72 h
[20] = tested on: Punta Toro virus; assay: Antiviral activity against Punta Toro virus infected in african green monkey Vero cells assessed as reduction in virus-induced cytopathogenicity after 3 days; assay type: functional, organism-based; settings: 72 h

Row | SMILES | MCC [1] [µg/mL] | EC50 [2] [µg/mL] | EC50 [3] [µg/mL] | EC50 [4] [µg/mL] | EC50 [5] [µg/mL] | MBC [6] [µM] | MIC [6] [µM] | MBC [7] [µM] | MIC [7] [µM] | MBC [8] [µM] | MIC [8] [µM] | MFC [9] [µM] | MIC [9] [µM] | MFC [10] [µM] | MIC [10] [µM] | MCC [11] [µg/mL] | MCC [15] [µg/mL] | EC50 [17] [µg/mL] | EC50 [18] [µg/mL] | EC50 [19] [µg/mL] | further results
1 | Nc1nc2c(ncn2COC(CO)CO)c(=O)[nH]1 [GANCICLOVIR] | > 100 | 0.06 (≈ 0.235 µM) | 0.06 (≈ 0.235 µM) | > 100 | 1 (≈ 3.92 µM) | – | – | – | – | – | – | – | – | – | – | – | – | – | – | – | –
2 | Clc1ccc(-c2ncc[nH]2)cc1 | – | – | – | – | – | 35 (≈ 6.25 µg/mL) | 4 (≈ 0.714 µg/mL) | 702 (≈ 125 µg/mL) | 8 (≈ 1.43 µg/mL) | 702 (≈ 125 µg/mL) | 8 (≈ 1.43 µg/mL) | 561 (≈ 100 µg/mL) | 702 (≈ 125 µg/mL) | 280 (≈ 50 µg/mL) | 35 (≈ 6.25 µg/mL) | – | – | – | – | – | –
3 | O=C(c1ccccc1Br)n1ccnc1-c1cccc([N+](=O)[O-])c1 | > 100 | > 100 | > 100 | > 100 | > 100 | 33 (≈ 12.3 µg/mL) | 4 (≈ 1.49 µg/mL) | 268 (≈ 99.7 µg/mL) | 33 (≈ 12.3 µg/mL) | 16 (≈ 5.95 µg/mL) | 2 (≈ 0.744 µg/mL) | 67 (≈ 24.9 µg/mL) | 16 (≈ 5.95 µg/mL) | 268 (≈ 99.7 µg/mL) | 16 (≈ 5.95 µg/mL) | > 100 | > 100 | > 100 | > 100 | > 100 | EC50 [12]: > 100 µg/mL; EC50 [13]: > 100 µg/mL; EC50 [14]: > 100 µg/mL; EC50 [16]: > 100 µg/mL; EC50 [20]: > 100 µg/mL
4 | O=C(c1ccccc1Br)n1ccnc1-c1ccc(Cl)cc1 | > 100 | > 100 | > 100 | > 100 | > 100 | 17 (≈ 6.15 µg/mL) | 2 (≈ 0.723 µg/mL) | 17 (≈ 6.15 µg/mL) | 2 (≈ 0.723 µg/mL) | 17 (≈ 6.15 µg/mL) | 2 (≈ 0.723 µg/mL) | 69 (≈ 25 µg/mL) | 8 (≈ 2.89 µg/mL) | 138 (≈ 49.9 µg/mL) | 17 (≈ 6.15 µg/mL) | > 100 | > 100 | > 100 | > 100 | > 100 | EC50 [12]: > 100 µg/mL; EC50 [13]: > 100 µg/mL; EC50 [14]: > 100 µg/mL; EC50 [16]: > 100 µg/mL; EC50 [20]: > 100 µg/mL
5 | O=C(O)c1ccccc1-c1nccn1C(=O)c1ccc([N+](=O)[O-])cc1 | > 100 | > 100 | > 100 | > 100 | > 100 | 18 (≈ 6.07 µg/mL) | 2 (≈ 0.675 µg/mL) | 18 (≈ 6.07 µg/mL) | 2 (≈ 0.675 µg/mL) | 18 (≈ 6.07 µg/mL) | 2 (≈ 0.675 µg/mL) | 148 (≈ 49.9 µg/mL) | 9 (≈ 3.04 µg/mL) | 256 (≈ 86.3 µg/mL) | 18 (≈ 6.07 µg/mL) | > 100 | > 100 | > 100 | > 100 | > 100 | EC50 [12]: > 100 µg/mL; EC50 [13]: > 100 µg/mL; EC50 [14]: > 100 µg/mL; EC50 [16]: > 100 µg/mL; EC50 [20]: > 100 µg/mL
6 | Cc1cccc(-c2ncc[nH]2)c1C | – | – | – | – | – | 36 (≈ 6.2 µg/mL) | 4 (≈ 0.689 µg/mL) | 36 (≈ 6.2 µg/mL) | 4 (≈ 0.689 µg/mL) | 36 (≈ 6.2 µg/mL) | 4 (≈ 0.689 µg/mL) | 144 (≈ 24.8 µg/mL) | 17 (≈ 2.93 µg/mL) | 289 (≈ 49.8 µg/mL) | 72 (≈ 12.4 µg/mL) | – | – | – | – | – | –
7 | NC(=O)c1ncn([C@@H]2O[C@H](CO)[C@@H](O)[C@H]2O)n1 [RIBAVIRIN] | > 250 | > 250 | > 250 | – | > 250 | – | – | – | – | – | – | – | – | – | – | > 250 | > 250 | > 250 | > 250 | > 250 | –
8 | O=C(c1ccccc1Br)n1ccnc1-c1ccccc1[N+](=O)[O-] | > 100 | > 100 | > 100 | > 100 | > 100 | 268 (≈ 99.7 µg/mL) | 2 (≈ 0.744 µg/mL) | 268 (≈ 99.7 µg/mL) | 2 (≈ 0.744 µg/mL) | 268 (≈ 99.7 µg/mL) | 33 (≈ 12.3 µg/mL) | 67 (≈ 24.9 µg/mL) | 4 (≈ 1.49 µg/mL) | 268 (≈ 99.7 µg/mL) | 33 (≈ 12.3 µg/mL) | > 100 | > 100 | > 100 | > 100 | > 100 | EC50 [12]: > 100 µg/mL; EC50 [13]: > 100 µg/mL; EC50 [14]: > 100 µg/mL; EC50 [16]: > 100 µg/mL; EC50 [20]: > 100 µg/mL
9 | O=C(c1ccccc1Br)n1ccnc1-c1ccccc1Cl | > 100 | > 100 | > 100 | > 100 | > 100 | 268 (≈ 96.9 µg/mL) | 69 (≈ 25 µg/mL) | 268 (≈ 96.9 µg/mL) | 69 (≈ 25 µg/mL) | 268 (≈ 96.9 µg/mL) | 69 (≈ 25 µg/mL) | 138 (≈ 49.9 µg/mL) | 8 (≈ 2.89 µg/mL) | 138 (≈ 49.9 µg/mL) | 17 (≈ 6.15 µg/mL) | > 100 | > 100 | > 100 | > 100 | > 100 | EC50 [12]: > 100 µg/mL; EC50 [13]: > 100 µg/mL; EC50 [14]: > 100 µg/mL; EC50 [16]: > 100 µg/mL; EC50 [20]: > 100 µg/mL
10 | O=[N+]([O-])c1ccc(-c2ncc[nH]2)cc1 | – | – | – | – | – | 33 (≈ 6.24 µg/mL) | 4 (≈ 0.757 µg/mL) | 132 (≈ 25 µg/mL) | 16 (≈ 3.03 µg/mL) | 33 (≈ 6.24 µg/mL) | 4 (≈ 0.757 µg/mL) | 264 (≈ 49.9 µg/mL) | 33 (≈ 6.24 µg/mL) | 264 (≈ 49.9 µg/mL) | 33 (≈ 6.24 µg/mL) | – | – | – | – | – | –
11 | O=C(O)c1ccccc1-c1ncc[nH]1 | – | – | – | – | – | 531 (≈ 99.9 µg/mL) | 4 (≈ 0.753 µg/mL) | 33 (≈ 6.21 µg/mL) | 4 (≈ 0.753 µg/mL) | 265 (≈ 49.9 µg/mL) | 4 (≈ 0.753 µg/mL) | 265 (≈ 49.9 µg/mL) | 33 (≈ 6.21 µg/mL) | 526 (≈ 99 µg/mL) | 66 (≈ 12.4 µg/mL) | – | – | – | – | – | –
